Assay results from ChEMBL document CHEMBL1221219, “Selective blockade of 2-arachidonoylglycerol hydrolysis produces cannabinoid behavioral effects” (Nat Chem Biol, 2009).
Active and inactive are the calls of the source. The rule behind the calls is not given here.

Assays:
Mus musculus [1] = assay: Inhibition of FAAH in C57B1/6J mouse brain membrane at 10 mg/kg, ip by competitive activity-based protein profiling method; type: functional, organism-based; set-up: dose 10 mg/kg
Mus musculus [2] = assay: Change in N-acylethanolamine level in C57B1/6J mouse brain at 16 mg/kg, ip by LC-MS; type: functional, organism-based; set-up: dose 16 mg/kg
Outline: (§1)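 Mice received 16 mg kg^-1 i.p. in 4:1 PEG300:Tween80 and were killed at 0.5, 1, 2, 4, 8 and 24 h. Brain lipids, including N-acylethanolamines, MAGs, free fatty acids and arachidonic acid, were measured by LC-MS.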

Mus musculus [3] = assay: Inhibition of MAGL in C57B1/6J mouse brain membrane at 16 mg/kg, ip after 0.5 hrs by competitive activity-based protein profiling method; type: functional, organism-based; set-up: dose 16 mg/kg
Outline: (§2)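 Male C57Bl/6J mice (6-8 weeks, 20-26 g) given inhibitor i.p. in 4:1 v/v PEG300:Tween80 at 4 ul g^-1 (4-40 mg kg^-1); vehicle controls. Brain membrane proteomes (1 mg ml^-1 in PBS) labelled with FP-rhodamine (2 μM) for 30 min at room temperature. Readout by SDS-PAGE and in-gel fluorescence scanning, compared with vehicle.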

Mus musculus [4] = assay: Inhibition of FAAH in C57B1/6J mouse brain membrane at 16 mg/kg, ip after 0.5-24 hrs by competitive activity-based protein profiling method; type: functional; settings: route intraperitoneal; outline: as §2
Mus musculus [5] = assay: Inhibition of CES31 in C57B1/6J mouse brain membrane at 16 mg/kg, ip after 4 hrs by competitive activity-based protein profiling-MudPIT method; type: functional, organism-based; set-up: dose 16 mg/kg
Outline: (§3)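 Mice were dosed 16 mg kg^-1 i.p. or vehicle and killed at 4 h. Brain membrane proteomes were labelled with FP-biotin, avidin-enriched, trypsin-digested on bead, analysed by multidimensional LC-MS and identified by SEQUEST.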

Mus musculus [6] = assay: Induction of hypothermia in CB1 receptor deficient C57B1/6J mouse at 16 mg/kg, ip; type: functional, organism-based; set-up: dose 16 mg/kg
Outline: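 Male C57Bl/6J mice, 6-8 weeks, 20-26 g, given 16 mg kg^-1 i.p. in 4:1 v/v PEG300:Tween80 at 4 μl g^-1; vehicle controls received PEG300:Tween80 alone. Cannabinoid effects were scored in the tetrad test.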

Mus musculus [7] = assay: Inhibition of NTE-like in C57B1/6J mouse brain membrane at 16 mg/kg, ip after 4 hrs by competitive activity-based protein profiling-MudPIT method; type: functional, organism-based; set-up: dose 16 mg/kg
Outline: (§4)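 After i.p. dosing in 4:1 PEG300:Tween80, male C57Bl/6J mice were killed at 4 h. Brain membrane proteomes from treated and vehicle mice were labelled with FP-biotin. Labelled proteins were enriched on avidin, digested on-bead with trypsin and analysed by multidimensional LC-MS. Proteins were identified by SEQUEST, and dosed samples were compared with vehicle.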

Mus musculus [8] = assay: Change in anandamide level in C57B1/6J mouse brain at 16 mg/kg, ip by LC-MS; type: functional, organism-based; set-up: dose 16 mg/kg; outline: as §1
Mus musculus [9] = assay: Inhibition of PNPLA8 in C57B1/6J mouse brain membrane at 16 mg/kg, ip after 4 hrs by competitive activity-based protein profiling-MudPIT method; type: functional, organism-based; set-up: dose 16 mg/kg; outline: as §4
Mus musculus [10] = assay: Antinociceptive activity against formalin-induced pain in C57B1/6J mouse assessed as paw lifting or licking during late phase (20-40 mins) at 40 m/kg, po administered 2 hrs before formalin challenge; type: functional, organism-based
Mus musculus [11] = assay: Change in mono-oleoylglycerol levels in intraperitoneally dosed C57B1/6J mouse brain by LC-MS; type: functional, organism-based
Outline: (§5)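 Male C57Bl/6J mice given 4, 8, 16 or 40 mg kg^-1 i.p. in 4:1 PEG300:Tween80 at 4 μl g^-1, or vehicle, and killed after 4 h. Whole-brain lipids were quantified by LC-MS.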

Mus musculus [12] = assay: Inhibition of MAGL in C57B1/6 mouse nucleus accumbens assessed as increase in interstitial level of 2-AG at 10 mg/kg, ip by following neuronal depolarization by microdialysis; type: functional, organism-based; set-up: dose 10 mg/kg
Outline: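 Male C57Bl/6 mice received 10 mg kg^-1 i.p. 1 h before neuronal depolarization. 2-AG and AEA were sampled by in vivo microdialysis from the nucleus accumbens.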

Mus musculus [13] = assay: Inhibition of FAS in C57B1/6J mouse brain membrane at 16 mg/kg, ip after 4 hrs by competitive activity-based protein profiling-MudPIT method; type: functional, organism-based; set-up: dose 16 mg/kg; outline: as §4
Mus musculus [14] = assay: Inhibition of ABHD12 in C57B1/6J mouse brain membrane at 16 mg/kg, ip after 4 hrs by competitive activity-based protein profiling-MudPIT method; type: functional, organism-based; set-up: dose 16 mg/kg; outline: as §3
Mus musculus [15] = assay: Change in 2-AG levels in intraperitoneally dosed C57B1/6J mouse brain by LC-MS; type: functional, organism-based; outline: as §5
Mus musculus [16] = assay: Decrease in arachidonic acid levels in C57B1/6J mouse brain at 16 mg/kg, ip by LC-MS; type: functional, organism-based; set-up: dose 16 mg/kg; outline: as §1
[17] = biological target: T1, Fatty-acid amide hydrolase 1 (Mus musculus, UniProt O08914); assay: Inhibition of FAAH in C57B1/6J mouse brain membrane after 20 mins by using oleamide as a substrate by LC-MS method; type: cell membranes
T1 sequence (O08914 whole entry): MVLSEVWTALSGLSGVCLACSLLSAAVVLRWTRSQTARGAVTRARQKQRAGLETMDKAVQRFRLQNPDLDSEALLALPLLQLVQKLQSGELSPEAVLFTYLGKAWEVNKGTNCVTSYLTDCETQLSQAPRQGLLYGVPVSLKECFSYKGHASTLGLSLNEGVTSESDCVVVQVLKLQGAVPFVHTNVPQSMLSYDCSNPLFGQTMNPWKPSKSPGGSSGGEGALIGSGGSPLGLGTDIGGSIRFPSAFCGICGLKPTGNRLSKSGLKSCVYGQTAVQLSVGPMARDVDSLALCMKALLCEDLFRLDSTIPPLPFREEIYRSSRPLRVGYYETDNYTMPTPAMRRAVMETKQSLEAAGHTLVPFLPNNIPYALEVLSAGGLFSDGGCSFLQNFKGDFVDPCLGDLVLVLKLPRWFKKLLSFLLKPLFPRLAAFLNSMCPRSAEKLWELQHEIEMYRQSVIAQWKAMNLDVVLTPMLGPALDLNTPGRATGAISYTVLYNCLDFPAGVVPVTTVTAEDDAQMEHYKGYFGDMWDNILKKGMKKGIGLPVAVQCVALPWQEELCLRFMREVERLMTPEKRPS
Outline: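 Mouse brain membrane proteome pre-incubated with inhibitor for 30 min at 37°C, then oleamide (FAAH substrate) added. Hydrolysis quantified by an LC-MS substrate assay.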

Mus musculus [18] = assay: Inhibition of FAAH in intraperitoneally dosed C57B1/6J mouse brain membrane after 4 hrs by competitive activity-based protein profiling method; type: functional, organism-based; outline: as §2
Mus musculus [19] = assay: Antinociceptive activity against formalin-induced pain in C57B1/6J mouse assessed as paw lifting or licking during early phase (0 to 10 mins) at 40 m/kg, po administered 2 hrs before formalin challenge; type: functional, organism-based
Mus musculus [20] = assay: Effect on interstitial level of AEA in C57B1/6 mouse nucleus accumbens at 10 mg/kg, ip by following neuronal depolarization by microdialysis; type: functional, organism-based; set-up: dose 10 mg/kg
Outline: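 In vivo microdialysis from nucleus accumbens of C57Bl/6 mice after 10 mg kg^-1 i.p. Drug was given 1 h before neuronal depolarization, and interstitial AEA and 2-AG were measured in the dialysate.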

Mus musculus [21] = assay: Inhibition of ACOT1 in C57B1/6J mouse brain membrane at 16 mg/kg, ip after 4 hrs by competitive activity-based protein profiling-MudPIT method; type: functional, organism-based; set-up: dose 16 mg/kg; outline: as §3

**Q.** What does the source list for `O=C(Oc1ccc([N+](=O)[O-])cc1)N1CCC(C(O)(c2ccc3c(c2)OCO3)c2ccc3c(c2)OCO3)CC1`?
**A.** inhibition (Mus musculus [1]): Active; Activity (Mus musculus [2]): inactive; inhibition (Mus musculus [3]): Active; inhibition in vivo at 16 mg/kg (Mus musculus [4]): 70%; inhibition (Mus musculus [5]): inactive; Activity (Mus musculus [6]): inactive; inhibition (Mus musculus [7]): inactive; Activity (Mus musculus [8]): inactive; inhibition (Mus musculus [9]): inactive; Activity (Mus musculus [10]): Active; Activity (Mus musculus [11]): inactive; inhibition (Mus musculus [12]): Active; inhibition (Mus musculus [13]): inactive; inhibition (Mus musculus [14]): inactive; Activity (Mus musculus [15]): inactive; Activity (Mus musculus [16]): Active; IC50 [17]: 4 µM; inhibition (Mus musculus [18]): Dose-dependent effect; Activity (Mus musculus [19]): Active; Activity (Mus musculus [20]): inactive; inhibition (Mus musculus [21]): inactive
